The text below walks through data of ChEMBL document CHEMBL1152517, “Isocombretastatins A: 1,1-diarylethenes as potent inhibitors of tubulin polymerization and cytotoxic compounds” (Bioorg Med Chem, 2009).

Bounds are passed on as bounds.

One assay deals with HL-60. Kind of assay: Cytotoxicity against human HL60 cells after 72 hrs by XTT assay. In kind it is functional, cell-based. The note with it: HL-60, 72 h. The gist of the method:
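Cells seeded per well (HeLa 1.5 × 10^3, HT-29 3 × 10^3, A-549 5 × 10^3, HL-60 3 × 10^3). Adherent lines attached for 24 h at 37 °C, 5% CO2. Compound exposure at various concentrations for 72 h. XTT/PMS reagent added, 4 h further incubation, formazan absorbance read at 490 nm (reference 655 nm). IC50 is concentration giving 50% proliferation inhibition. Mean of three independent experiments run in triplicate.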
(Tetrazolium dyes change colour on reduction, which living cells bring about.)

For a further assay, the system named is A549. Briefly: Cytotoxicity against human A549 cells after 72 hrs by XTT assay. In kind it is functional, cell-based. The note with it: A549, 72 h.
Another assay relates to HeLa. Kind of assay: Cytotoxicity against human HeLa cells after 72 hrs by XTT assay. Type of assay: functional, cell-based.
The subject of a further assay is HT-29. Kind of assay: Cytotoxicity against human HT-29 cells after 72 hrs by XTT assay. As to conditions: HT-29, 72 h. In kind it is functional, cell-based.
The species named for assay [1] is Bos taurus. Kind of assay: Inhibition of calf brain tubulin polymerization at 5 uM after 20 mins by turbidimetric method.
Assay [2] can be described thus: Inhibition of calf brain tubulin polymerization after 20 mins by turbidimetric method. On the set-up: species or system Bos taurus. Summed up: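 Microtubule protein at 1.0 mg/mL in 0.1 M MES, 1 mM EGTA, 1 mM MgCl2, 1 mM β-ME, 1.5 mM GTP, pH 6.7, with 4% DMSO. Preincubated with ligand 30 min at 20 °C, then 10 min on ice. Assembly started by shift from 4 to 37 °C and followed by turbidity at 450 nm. IC50 read graphically as 50% inhibition at 20 min. At least two independent experiments using different protein preparations.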

For assay [3], the species on record is Bos taurus. Briefly: Inhibition of calf brain tubulin polymerization at 20 uM after 20 mins by turbidimetric method.
The species entered for assay [4] is Bos taurus. Briefly: Inhibition of calf brain tubulin polymerization at 40 uM after 20 mins by turbidimetric method.

Usually IC50 stands for the midpoint of a concentration-inhibition curve. A high value points to lower potency. Consider `COc1cccc2c1C(=O)c1c(O)c3c(c(O)c1C2=O)C[C@@](O)(C(=O)CO)C[C@@H]3O[C@H]1C[C@H](N)[C@H](O)[C@H](C)O1` [DOXORUBICIN], for which the IC50 came out at 0.027 µM in the assay with HL-60, 0.29 µM in the assay on A549, 0.19 µM with HeLa and 0.24 µM with HT-29.
As a reminder, the inhibition is the share of the control response that was lost under treatment. A lower inhibition goes with little suppression. `COc1ccc(C(=O)c2cc(OC)c(OC)c(OC)c2)cc1N` came in with an inhibition in the assay listed under Bos taurus [1] of 81%. Besides, the IC50 in assay [2] is 1.5 µM; in the assay with HL-60, 0.03 µM; in the assay on A549, 0.057 µM; in the assay on HeLa it was 0.03 µM; with HT-29, 0.032 µM.
Consider `C=C(c1ccc2ccccc2c1)c1ccc(OC)c(OC)c1OC`, for which the IC50 in the assay on HeLa was 0.2 µM; with HT-29 it was > 10 µM. The inhibition in the assay listed under Bos taurus [3] was 11%.
As for `COc1ccc(C(=O)c2cc(OC)c(OC)c(OC)c2)cc1[N+](=O)[O-]`, the half-maximal inhibitory concentration (IC50) with HL-60 is 1.8 µM; with A549, > 10 µM; in the assay on HeLa it was 2.5 µM; in the assay with HT-29, 2.9 µM. In addition, the inhibition in the assay filed under Bos taurus [3] is 12%.
For the compound `C=C(c1cc(OC)c(OC)c(OC)c1)c1ccc2ccccc2c1`, the IC50 in assay [2] was 15 µM; with HL-60 it was 0.91 µM; in the assay on A549, 0.36 µM; in the assay with HeLa, 0.3 µM; in the assay with HT-29, 0.25 µM. Further, the inhibition in the assay listed under Bos taurus [3] worked out at 82%.
Take `C=C(c1cc(OC)c(OC)c(OC)c1)c1ccc2c(ccn2CC)c1`: the IC50 in assay [2] amounted to 6 µM; in the assay with HeLa, 0.017 µM; with HT-29 it was 0.035 µM. This compound also returned an inhibition in the assay listed under Bos taurus [3] of 83%.
For `COc1ccc(C(=O)c2cc(OC)c(OC)c(OC)c2)cc1O` [PHENSTATIN], the IC50 was determined as 2.5 µM in assay [2], 0.031 µM with HL-60, 0.29 µM in the assay on A549 and 1.8 µM in the assay on HT-29. The inhibition in the assay listed under Bos taurus [3] was 94%.
For the compound `COc1ccc(C(=O)c2cc(OC)c(OC)c(OC)c2)cc1`, the IC50 with HL-60 was found to be 0.27 µM; in the assay on A549, 3.1 µM; in the assay on HeLa it was 0.037 µM; in the assay on HT-29, 0.29 µM. Besides, the inhibition in the assay listed under Bos taurus [3] was found to be 20%.
`COc1cc(C(O)c2ccc3ccccc3c2)cc(OC)c1OC` (stereo not drawn) showed an inhibition in the assay filed under Bos taurus [4] of 0%.
Consider `COc1ccc(/C=C\c2cc(OC)c(OC)c(OC)c2)cc1O` [COMBRETASTATIN A4], for which the IC50 in assay [2] turned out to be 3 µM; in the assay on HL-60, 0.002 µM.
In the case of `C=C(c1ccc(OC)c(N)c1)c1ccc(OC)c(OC)c1OC`, the IC50 amounted to 0.23 µM with HL-60, 2.7 µM with A549, 0.06 µM in the assay with HeLa and 0.33 µM in the assay with HT-29. For the same compound, the inhibition in the assay listed under Bos taurus [3] worked out at 32%.
In the same order, the values of `C=C(c1ccc(OC)c([N+](=O)[O-])c1)c1ccc(OC)c(OC)c1OC` are 2.6 µM, > 10 µM, 0.032 µM, 2.9 µM and 12%.
Consider `COc1ccc(C(=O)c2ccc(OC)c(OC)c2OC)cc1`, for which the IC50 was 2 µM with HL-60, > 10 µM with A549, 1.8 µM with HeLa and 3.1 µM with HT-29. This compound also gave an inhibition in the assay filed under Bos taurus [3] of 7%.
On to `COc1cc(C(O)c2ccc3c(ccn3C)c2)cc(OC)c1OC` (stereo not drawn), for which, in assay [2], the concentration for half-maximal inhibition (IC50) was 18 µM. The compound further displayed an inhibition in the assay filed under Bos taurus [3] of 86%.
As for `CCn1ccc2cc(C(=O)c3cc(OC)c(OC)c(OC)c3)ccc21`, the IC50 stood at 5.7 µM in assay [2] and 0.034 µM in the assay with HT-29. This compound displayed an inhibition in the assay filed under Bos taurus [3] of 95%.
For the compound `COc1ccc(C(O)c2ccc3ccccc3c2)c(OC)c1OC` (stereo not drawn), the IC50 with A549, in the assay on HeLa and in the assay on HT-29 was > 10 µM in each case. The compound also returned an inhibition in the assay filed under Bos taurus [3] of 0%.
As for `CCn1ccc2cc(C(=O)c3ccc(OC)c(OC)c3OC)ccc21`, the concentration for half-maximal inhibition (IC50) was 5.6 µM in assay [2]; > 1 µM in the assay on HL-60; > 10 µM in the assay with A549; 0.45 µM in the assay with HeLa; > 1 µM in the assay on HT-29. In the assay filed under Bos taurus [3], the inhibition was 47%.
For the compound `CCn1ccc2cc(C(O)c3ccc(OC)c(OC)c3OC)ccc21` (stereo not drawn), the half-inhibitory concentration (IC50) with HL-60 was > 10 µM; with A549, > 10 µM; with HeLa, < 1 µM; in the assay with HT-29, > 10 µM. The compound further displayed an inhibition in the assay listed under Bos taurus [3] of 0%.
As to `COc1cc(C(=O)c2ccc3c(ccn3C)c2)cc(OC)c1OC`, the IC50 in assay [2] was 7.9 µM; in the assay on HeLa it was 0.035 µM. In addition, the inhibition in the assay filed under Bos taurus [4] was determined as 98%.
In the same order, the values of `COc1cc(C(=O)c2ccc3ccccc3c2)cc(OC)c1OC` are 1.1 µM, 0.044 µM and 100%.
Take `COc1ccc(C(=O)c2ccc3c(ccn3C)c2)c(OC)c1OC`: the IC50 in the assay on A549 is 0.5 µM; with HeLa, 0.03 µM; in the assay on HT-29, 0.03 µM. The inhibition in the assay listed under Bos taurus [3] worked out at 40%.
On to `C=C(c1ccc(OC)cc1)c1ccc(OC)c(OC)c1OC`, for which the IC50 in the assay with HL-60 is 0.48 µM; in the assay with A549, > 10 µM; in the assay with HeLa, 0.3 µM; in the assay on HT-29, 3.2 µM. In addition, in the assay filed under Bos taurus [3], the inhibition was 16%.
With `COc1ccc(C(O)c2ccc3c(ccn3C)c2)c(OC)c1OC` (stereo not drawn), the IC50 in the assay on A549 was > 10 µM; in the assay on HeLa, 2.5 µM. The inhibition in the assay filed under Bos taurus [3] amounted to 9%.
In the case of `C=C(c1ccc2c(ccn2CC)c1)c1ccc(OC)c(OC)c1OC`, the IC50 with A549 is > 10 µM; with HeLa it was > 1 µM; in the assay with HT-29, > 1 µM. The inhibition in the assay filed under Bos taurus [3] came out at 34%.
For the compound `COc1ccc(C(=O)c2ccc3ccccc3c2)c(OC)c1OC`, the IC50 in the assay on HL-60 is 3.3 µM; in the assay with A549, > 10 µM; in the assay with HT-29 it was > 10 µM. Further, the inhibition in the assay filed under Bos taurus [3] stood at 4%.
On to `C=C(c1ccc(OC)c(O)c1)c1ccc(OC)c(OC)c1OC`, for which the IC50 in assay [2] is 12.2 µM; in the assay on HL-60, 0.24 µM; with A549 it was 0.22 µM; in the assay on HeLa, 0.035 µM; in the assay on HT-29 it was 0.31 µM. The inhibition in the assay filed under Bos taurus [3] was 86%.
Take `CCn1ccc2cc(C(O)c3cc(OC)c(OC)c(OC)c3)ccc21` (stereo not drawn): the IC50 was < 1 µM in the assay on HL-60, > 10 µM with A549, < 1 µM in the assay on HeLa and > 10 µM with HT-29. For the same compound, the inhibition in the assay filed under Bos taurus [3] worked out at 41%.
